Data published in PMC5892705 (Science signaling, 2017).
Like-named read-outs stand apart in the source and are kept apart here.

Columns and labels:
[1] = system: OT, V1a, V1b, V2 receptors; details: cited from earlier work
[2] = system: OT, V1a, V1b, V2 receptors; details: cited from earlier work; remark: listed apart in the source
[3] = system: OT, V1a, V1b, V2 receptors; details: cited from earlier work; remark: listed apart in the source
[4] = Human serum stability assay; format: in vitro ADME
Method in brief: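 Peptides were spiked into human serum. Aliquots were withdrawn at 1, 2, 3, 4, 12, 24 and 48 h and analysed by RP-HPLC and LCMS.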

rat V1aR = details: read-out: Ki at rat V1aR; ref Chini et al.([38]); cited from earlier work
human V1aR = details: read-out: Ki at human V1aR, cited from earlier work
mouse V2R = details: read-out: Ki at mouse V2R; ref Chini et al.([38]); cited from earlier work
rat V2R = details: read-out: Ki at rat V2R; ref Chini et al.([38]); cited from earlier work
human V2R = details: read-out: Ki at human V2R; ref Chini et al.([38]); cited from earlier work
human OTR = target: T1, human OTR (Homo sapiens, UniProt P30559); details: read-out: Ki at human OTR; ref Chini et al.([38]); cited from earlier work
T1 sequence (P30559 1-389): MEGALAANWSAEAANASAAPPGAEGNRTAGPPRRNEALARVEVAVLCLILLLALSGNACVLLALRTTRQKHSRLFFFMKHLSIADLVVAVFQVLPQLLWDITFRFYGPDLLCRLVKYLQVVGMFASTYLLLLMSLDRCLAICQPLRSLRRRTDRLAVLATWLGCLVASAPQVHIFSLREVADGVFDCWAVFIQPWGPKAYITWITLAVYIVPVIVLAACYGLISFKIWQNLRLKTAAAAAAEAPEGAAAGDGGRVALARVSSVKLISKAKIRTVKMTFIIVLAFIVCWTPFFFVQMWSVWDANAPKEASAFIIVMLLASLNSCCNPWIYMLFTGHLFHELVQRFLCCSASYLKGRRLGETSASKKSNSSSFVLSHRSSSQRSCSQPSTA

rat OTR = details: read-out: Ki at rat OTR; ref Chini et al.([38]); cited from earlier work
human V1bR = details: read-out: Ki at human V1bR; ref Chini et al.([38]); cited from earlier work
rat V1bR = details: read-out: Ki at rat V1bR; ref Chini et al.([38]); cited from earlier work
[5] = rat, ref [37], [38], [41], [48], [49], [63], [96]–[99]
[6] = human, ref [37], [38], [41], [48], [49], [63], [96]–[99]
[7] = mouse, ref [37], [38], [41], [48], [49], [63], [96]–[99]

For `N=C(N)NCCC[C@H](NC(=O)[C@@H]1CCCN1C(=O)[C@@H]1CSSC[C@H](N)C(=O)N[C@@H](Cc2ccc(O)cc2)C(=O)N[C@@H](Cc2ccccc2)C(=O)N[C@@H](CCC(N)=O)C(=O)N[C@@H](CC(N)=O)C(=O)N1)C(=O)NCC(N)=O` [AVP, arginine-vasopressin], the Selectivity [1] is listed as “unselective”, the Selectivity [2] is listed as “unselective” and the Selectivity [3] is listed as “unselective”.

`CC[C@H](C)[C@@H]1NC(=O)[C@H](Cc2ccc(O)cc2)NC(=O)[C@@H](N)CSSC[C@@H](C(=O)N2CCC[C@H]2C(=O)N[C@@H](CC(C)C)C(=O)NCC(N)=O)NC(=O)[C@H](CC(N)=O)NC(=O)[C@H](CCC(N)=O)NC1=O` [OT, Oxytocin] showed a half-life [4] of 12 h.

For `COc1ccc(S(=O)(=O)N2c3ccc(Cl)cc3[C@](O)(c3ccccc3Cl)[C@@H]2C(=O)N2CCC[C@H]2C(N)=O)cc1OC` [SR49049], the Ki (rat V1aR) is given as 2.2 nM.

In the case of `COc1ccc(S(=O)(=O)N2c3ccc(Cl)cc3[C@](O)(c3ccccc3Cl)[C@@H]2C(=O)N2CCC[C@H]2C(N)=O)cc1OC` [SR49059], the Ki (human V1aR; ref Chini et al.([38])) is given as 0.9 nM.

For `CCOc1ccc2c(c1)C1(CCC(OCCN3CCOCC3)CC1)C(=O)N2S(=O)(=O)c1ccc(C(=O)NC(C)(C)C)cc1OC` (stereo not shown) [SR121463], the Ki (mouse V2R) is given as 11.2 nM, the Ki (rat V2R) is given as 1.5 nM and the Ki (human V2R) is given as 4.1 nM.

For `CCN(Cc1cccnc1)C(=O)c1ccc(Cl)c(C2(C)C(=O)N(Cc3ccc(OC)cc3OC)c3ccc(Cl)cc32)c1` (stereo not shown) [SSR126768], the Ki (human OTR) is given as 0.9 nM.

For Atosiban, the Selectivity [1, 5] is given as “unselective”, the Selectivity [2, 6] is given as “V1a preference” and the Selectivity [3, 7] is given as “OT selective”.

For [Hmp1,Phe2,Ile3,Hgn4,Dab8]-VP [F-180], the Ki (human V1aR; ref Chini et al.([38])) is given as 11.7 nM, the Selectivity [1, 5] is given as “unselective” and the Selectivity [2, 6] is given as “V1a preference”.

In the case of “[Phe2,Ile3,Hgn4,Orn(iPr)8]-VP [FE 202158]”, the Ki (human V1aR; selective agonist, ref [100], [101]) is listed as 4.4 nM.

For [Thr4,Gly7]-OT [T4G7-OT], the Selectivity [1, 5] is given as “OT selective”, the Selectivity [2, 6] is given as “OT preference” and the Selectivity [3, 7] is given as “OT selective”. For the same compound, the Ki (rat OTR) was 1 nM.

For d(CH2)5[D-Ile2,Ile4,Tyr9]-AVP, the Ki (human V1aR; ref Chini et al.([38])) is given as 3.7 nM.

In the case of d(CH2)5[Tyr(Me)2]-AVP, the Ki (rat V1aR) is given as 0.7 nM.

In the case of dDAVP, the Ki (rat V2R) is listed as 0.3 nM.

In the case of d[Cha4]-AVP, the Ki (human V1bR) is given as 1.2 nM, the Selectivity [1, 5] is given as “unselective” and the Selectivity [2, 6] is given as “V1b selective”.

In the case of d[Leu4, Lys8]-VP, the Ki (rat V1bR) is given as 1.2 nM.
